The record followed here is the RNAGym collection of RNA variant scans (doi:10.1126/science.aae0568).

Variants at the floor of the assay were thinned out.

First the molecules themselves.
B1: tRNA (parent)
chain: GUUCCGUUGGCGUAAUGGUAACGCGUCUCCCUCCUAAGGAGAAGACUGCGGGUUCGAGUCCCGUACGGAACG

The variants in this series derive from B1. Briefly: yeast fitness relative to wild type (ratio to wild type); higher = fitter; tRNA-Arg(CCU), competitive growth, 37 C, YPD. Summed up:
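For this measurement, the tRNA-Arg(CCU) gene was varied by chemical synthesis at a 3% per-site mutation rate across 69 sites, and each variant was placed at the native genomic locus in Saccharomyces cerevisiae. The pooled strains went through a 24-hour competition in YPD at 37°C in six parallel replicates, with amplicons from start and end populations read by 100-nucleotide paired-end sequencing. Darwinian fitness relative to wild type followed from the change in each genotype's frequency. Genotypes needed ≥ 100 starting reads, and estimates < 0.5 were set to 0.5.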
For GUUCCGUUGGCGUAAUGGUAACGCGUCUCCCUUCUAAGGAGAAGACUGCGGGUUCGAGUCCCAUACGGAACG [C33U G63A], the yeast fitness was 0.614. GUUCCGUUGGCGUAAUGGUAACGCGUCACCCCCCUAAGGAGAAGACUGCGGGUUCGAGUCCCGUACGGAGCG [U28A U32C A70G]: the yeast fitness turned out to be 0.604. As for GUUCCGUUGGCGAAAUGGUAACGCCUAUCGCUCCUAAGGCGAAGACUGCGGGUUCGAGUUCCGUAGGGAACG [U13A G25C C27A C30G A40C C60U C66G], the yeast fitness was at most 0.5. The value for GUUCCGUGGGCGUAAUGGUAAUGCGUCUCCCUCCUAAGGAGAGGACUGCGGGUUCGAGUCCCGUACGGAACG [U8G C22U A43G] was at most 0.5. Turning to GUUCCGUUGGCGUAAUGGUAACACGUAUCCCUCCUAAGGAGAAGACUGCGGGUACAAGUCCCGUAGGGAACG [G23A C27A U54A G56A C66G], the yeast fitness was at most 0.5.

For the variant GUUCCGUUGGCGUAAUGCUAACGCGUCUCCCUCCUAAGGAGAAGACUGCGGGUUCGAGUCCUGUACGGAACG [G18C C62U], the yeast fitness is 0.611. The value for GUUCGGUUGGCGUAAUGGUAUCGCGUCUACCUCCUAAGGAGAAGACUGCGGGUUCGAGUCCCGUACGGAACG [C5G A21U C29A] was 0.631. On to GUUCCGUUGGCGUAAUGGUAAGGGGUGUCCCUCCUAAGGAGAAGACUGCGGGUUCGACUCCCGUACGGAACG [C22G C24G C27G G58C], for which the yeast fitness was at most 0.5. Turning to GUUCCGUUGGCGUAAUGGUAACGCGUCUCCCUCCUAAGCAGAAGACUGCGGGUGCGAGUCCCGUACGGACCG [G39C U54G A70C], the yeast fitness amounted to 0.564.

On to GUUCCGUUGGCGUAAUGGUAACGCGUCUCCCUCCUAAGGAGAAGACCGCGGGUUCGAGUCCCGUACGAAACG [U47C G68A], for which the yeast fitness was 0.876. As to GUUCCGUUGGCGUAAUGGUAACGGGUCUCCUUGCUAAGGAGCUGACUGCGGGUUCGAGUCCCGUACGGAACG [C24G C31U C33G A42C A43U], the yeast fitness was found to be 0.574. The value for GUUCCGUUGGCGUAAUGGUAACGCGUCUCCCUCCUAAGGAGAAGACUGCGGGUUCGAGGCCCGUCAGGAACG [U59G A65C C66A] was at most 0.5; that for GUUCCGUUGGCGUAAUGGUAACGCGUCUCCCUCCUAAGGAGAAGACUGCGGGUUCGACUCCCGUACGGAUCG [G58C A70U] was 1. The value for GUUCCGUCGGCGUAAUGGUAACGCGUCACCCUCCUAAGGAGAAGAGUGCGGGUUAGAGUCCCGUACGGAACG [U8C U28A C46G C55A] was 0.731; that for GUUCCGUUAGCGUAAUGGUAACGCGUCUCCCUCCUAAGGAGAAAACUGCGGGUUCGAGUCCCGUACGGAACG [G9A G44A] was 0.983; that for GUUCCGUUGGCGUAAUGGAAACGCGUCUCCCUCCUAAGGAGAAGACUACAGGUUCGAGUCCACUACGGAACG [U19A G48A G50A C62A G63C] was 0.591. The value for GUUCCGUUGGCGUAAUGGUAACGCGUCUCCCUCCUGAGGAGGAGACUGCGGGUUAGAGUCCCGUACGGAACG [A36G A42G C55A] was at most 0.5; that for GUUCCGUUGGCGUAAUGGUAACGCGUCUCCUUCCUAAGGAGAAAAUUGCGGGUUCGAGUCCCGUACGGAACG [C31U G44A C46U] was 0.629.

As to GCUCCGUUGGCGUAAUGGUAACGCGUCUCCCUCCUAAGGAGAAGACUGAGGGUUCGAGUCCUGUACGGAACG [U2C C49A C62U], the yeast fitness was at most 0.5. The value for GUUCCGUCGGCGUAAUGGUAACGCGUCUCCCUCCUAAGGAGAAGAAUGCGGGUUCGAGUCCUGUACGGAACG [U8C C46A C62U] was 0.774; that for GUUCGGUUGGCGUAAUGGUAACGCGUCUCACUCCUAAGGAGCAGACUGCGGGUUCGAGUCCCGUACGGAACG [C5G C30A A42C] was at most 0.5. Take GGUCCGUUGGCGUAAUGGUAACGCGUCUCCCUCCUAAGGAGAUGACCGCGGGUUCGAGUCCCGUACGGAACG [U2G A43U U47C]: the yeast fitness came to 0.731. The result for GUUCCGUUGGUGUAAUGGUACCGCGUGUCCCUCCUAAGGAGAAAACUGCGGGUUCGAGUCCCGUUCGGAACG [C11U A21C C27G G44A A65U] reads at most 0.5; that for GUUCCGUUGGCGUAAUGGUAACGCGUCUCCCUCCCAAGGAGAAGACUGCGGGUUCGAGUCCCGUACGGAGCG [U35C A70G], 0.781; that for GUUCCGUUGGCGUAAUGGUAACGCGUCUCCCACCUAAGGAGAAGACUGCGGGUUCGAGUACCGUACGGAACG [U32A C60A], at most 0.5. On to GUUCCGUUGGCAUAAAGGUAACGCGUCUCCCUCCUAAGGAGAAGUCUGCGGGUUCGAGUCCCGUACGGAACG [G12A U16A A45U], for which the yeast fitness came out at 0.629. Turning to GUUCCGUUGGGGUACUGGUAACGUGUCUCCCUCCUAAGGAGAUGACUGCGGGUUCGAGUCCCGUACGAAACG [C11G A15C C24U A43U G68A], the yeast fitness was at most 0.5. The value for GUUCCGUUGGGGUAAUGGUAACGCGUCUCUCUCCUAAGGAGAAGGCUGCGGGUUCGUGUCCUGUACGGAACG [C11G C30U A45G A57U C62U] was at most 0.5; that for GUUCCGUUGGCGUAACGGUAACGCGUCUCCCUCCUAAGGAGAAGACUGCGGGUUCGAGUCCCGUACGGAACG [U16C] was 1.01; that for GUUCUGUUGGCGUAAUGGUAAUGCGUCUCCCUCCUAAGGAGAAGACUGCGGGUUCGAGUCCUGUACGGAACG [C5U C22U C62U] was 0.66. Consider GUUCCGUUGGAGUAAUGGUAACGCCUCUCCCUCCUAAGGAGAAGAUUGCAGGUUCGAGUCCCGUACGGAACG [C11A G25C C46U G50A], for which the yeast fitness was at most 0.5.

For the variant GUUCCGUUGGCGUAAUGGUAACGCGUCUCCCUCCUAAGGAGAAGACUGAGGGUUCGAGUGCCGUACGGAUCG [C49A C60G A70U], the yeast fitness was at most 0.5.

On to GUUCCGUUGGCGUAAUGGUAACGCGCCUCCCUCCUAAGGAGAAGACUGCGGAUUCGAGUCCCGUACGGAACG [U26C G52A], for which the yeast fitness is 0.748. The result for GUUCCGUUGGCGUAAUGGAAUCGAGUCCCCCUCCUAAGGAGAAGACUGCGGGCUCGAGUGCCGUACGGAACG [U19A A21U C24A U28C U53C C60G] reads at most 0.5; that for GUUCCGUUGGCGUAAUGGUAACGCGGCUCCCCCCUAAGGAGAAGACUGCGGGUUCGAGUCCCGUACGGAACG [U26G U32C], 0.821; that for GUUCCGUUGGCGUAAUGGUAACGCGUCUCUCUCCUAACGAGAAGACUGCGGGUUCGAGUCCCGUACGGAACG [C30U G38C], 0.66. For GUUCCGUUAACGUAAUGGUAACGCGUCUCCGUCCUAAGGAGAAGACUGCGGGUUCGAGUCCCGUUCGGAACG [G9A G10A C31G A65U], the yeast fitness is at most 0.5. The value for GUUCCGUUGACGUAAUGGUAACGCGUCUCCCUCCUAAGGAGAAGUCUACGGGUUCGAGUCCCGUACGGAACG [G10A A45U G48A] was at most 0.5.
